Published values gathered from unrelated publications.
Lines come from different studies, so protocols differ.
LATS2: Serine/threonine-protein kinase LATS2 (LATS2, Homo sapiens, UniProt Q9NRM7)
AKR1B1: Aldo-keto reductase family 1 member B1 (AKR1B1, Homo sapiens, UniProt P15121)

Structure (SMILES)	target	effect on	action	method	IC50 [nM]
Cc1cc(-c2ccnc3[nH]cc(F)c23)cc(F)c1[C@@]1(O)[C@H](C)CN(C2CCS(=O)(=O)CC2)C[C@@H]1C	LATS2	target engagement in cells	–	BRET	36
COc1cc(/C=N/NC(=S)N/N=C/c2ccc(C=O)cc2)ccc1Oc1ccnc2cc(Cl)ccc12	AKR1B1	enzyme activity	inhibitor	absorbance	12900
CC(C)C[C@H](NP(=O)(O)O[C@@H]1O[C@@H](C)[C@H](O)[C@@H](O)[C@H]1O)C(=O)N[C@@H](Cc1c[nH]c2ccccc12)C(=O)O	Neprilysin (MME, Homo sapiens, UniProt P08473)	enzyme activity	inhibitor	–	575
Cc1cc2c(cc1C)N[C@H](c1ccccc1)[C@@H](O)C(=O)N2	Tyrosine-protein kinase JAK2 (JAK2, Homo sapiens, UniProt O60674)	enzyme activity	inhibitor	ELISA	343
COc1c(Cl)cccc1Nc1c(-c2ccncc2OC[C@@H]2COCCO2)[nH]c2c1C(=O)NCC2	Tyrosine-protein kinase Lck (LCK, Homo sapiens, UniProt P06239)	enzyme activity	inhibitor	TR-FRET	1120
O=C(NC1CCC2(CCCC2)CC1)c1ccc(-c2ccccc2)cc1	Transient receptor potential cation channel subfamily M member 8 (TRPM8, Homo sapiens, UniProt Q7Z2W7)	ion current	–	patch clamp	106
Clc1ccc(Nc2ccncc2)cc1Cl	Endonuclease 8-like 1 (NEIL1, Homo sapiens, UniProt Q96FI4)	enzyme activity	inhibitor	–	> 99000
OC1(c2ccc(-c3ccnc4[nH]cc(F)c34)cc2)CCNC1 (stereo not drawn)	LATS2	enzyme activity	inhibitor	radiometric	8.4
O=C(O[C@@H]1[C@@H](O)[C@H](Oc2cc(O)c3c(c2)O[C@H](c2ccccc2)CC3=O)O[C@@H]2COC(=O)c3cc(O)c(O)c(O)c3-c3c(cc(O)c(O)c3O)C(=O)O[C@@H]12)c1cc(O)c(O)c(O)c1	Thioredoxin domain-containing protein 5 (TXNDC5, Homo sapiens, UniProt Q8NBS9)	enzyme activity	inhibitor	fluorescence	3900
OC1(c2ccc(-c3ccnc4[nH]cc(F)c34)cc2)CCCNCC1 (stereo not drawn)	LATS2	enzyme activity	inhibitor	radiometric	12
COc1cc(/C=N/NC(=S)N/N=C/c2ccc(Br)cc2)ccc1Oc1ccnc2cc(Cl)ccc12	AKR1B1	enzyme activity	inhibitor	absorbance	8820
OC1(c2ccc(-c3ccnc4[nH]cc(F)c34)cc2)CCCNC1 (stereo not drawn)	LATS2	enzyme activity	inhibitor	radiometric	10
COc1cc(/C=N/NC(=S)N/N=C/c2ccc(F)cc2)ccc1Oc1ccnc2cc(Cl)ccc12	AKR1B1	enzyme activity	inhibitor	absorbance	19500
Cc1cc(-c2ccnc3[nH]cc(F)c23)cc(F)c1[C@@]1(O)[C@H](C)CN(C(=O)CN)C[C@@H]1C	LATS2	enzyme activity	inhibitor	radiometric	2.6
COc1cc(/C=N/NC(=S)NN=Cc2ccncc2)ccc1Oc1ccnc2cc(Cl)ccc12	AKR1B1	enzyme activity	inhibitor	absorbance	9920
